Experimental data taken from ChEMBL document CHEMBL1154599 (J Med Chem, 2009).
Active and inactive are the calls of the source. The rule behind the calls is not given here.

Key:
[1] = Permeability across PAMPA membrane assessed as retention at 2.5 mM by HDM-PAMPA assay; assay type: ADME; settings: 2500 µM
Method in brief: (§1)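 Hexadecane artificial membrane (0.75 μL per well, applied as 5% v/v in hexane, hexane evaporated) on polycarbonate filters; donor and acceptor in 0.1 M phosphate buffer pH 6.8 with 5% DMSO (iso-pH); 5 h at room temperature, shaking at 75 rpm; quadruplicate. Donor and acceptor concentrations read by UV at λmax. Retention, CA(t)/CD(0) and Pe calculated by the stated equations, τLAG neglected; membrane integrity checked by electrical resistance.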

Mus musculus [2] = test: Ex vivo inhibition of MAO-B in C57Bl mouse brain at 0.5 mg/kg, po after 1 hr by radioenzymatic assay; assay type: functional; parameters: scale not given: the % may be the effect or the level left
Method in brief: (§2)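 C57Bl mice (n = 6 per group) given 0.5 mg/kg orally and killed at 0.5, 1, 2, 4, 8 or 16 h. Brain homogenates in 0.1 M phosphate pH 7.40 assayed radioenzymatically for MAO-B with [14C]PEA. Mean ± SEM, ANOVA with Dunnett's test.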

Mus musculus [3] = test: Ex vivo inhibition of MAO-A in C57Bl mouse brain at 3 mg/kg, po or 3 mg/kg, ip after 1 hr by radioenzymatic assay; assay type: functional, organism-based
Method in brief: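 C57Bl mice (n = 6 per group) dosed orally or intraperitoneally at 3 mg/kg and killed 1 h later. Brains homogenized in 0.1 M phosphate pH 7.40. MAO-A ([14C]5-HT) and MAO-B ([14C]PEA) activities measured by radioenzymatic assay. Mean ± SEM, ANOVA with Dunnett's test.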

[4] = Permeability across PAMPA membrane assessed as permeability coefficient at 2.5 mM by HDM-PAMPA assay; assay type: ADME; settings: 2500 µM; method in brief: as §1
SH-SY5Y [5] = test: Cytotoxicity against human SH-SY5Y cells assessed as cellular damage up to 10 uM after 24 hrs by MTS assay; assay type: functional, cell-based
Method in brief: (§3)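 Human neuroblastoma SH-SY5Y cells kept in DMEM with 10% heat-inactivated FBS. Seeded at 6.25 × 10^4/cm2 and grown 72 h to subconfluence. Switched to serum-free neurobasal medium 30 min before compound, then 24 h at 37 °C with 1, 3, 10, 30 or 100 μM compound. Viability read by colorimetric MTS assay.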

Mus musculus [6] = test: Ex vivo inhibition of MAO-B in C57Bl mouse brain at 0.5 mg/kg, po after 2 hrs by radioenzymatic assay; assay type: functional; parameters: scale not given: the % may be the effect or the level left; method in brief: as §2
Mus musculus [7] = test: Ex vivo inhibition of MAO-B in C57Bl mouse brain at 0.5 mg/kg, po after 30 mins by radioenzymatic assay; assay type: functional; parameters: scale not given: the % may be the effect or the level left; method in brief: as §2
[8] = Octanol-water partition coefficient, log P by potentiometric titration; assay type: physicochemical
Mus musculus [9] = species on record: Mus musculus; test: Ex vivo inhibition of MAO-B in C57Bl mouse brain after 1 hr by radioenzymatic assay; assay type: functional
Mus musculus [10] = test: Ex vivo inhibition of MAO-B in C57Bl mouse brain at 0.5 mg/kg, po after 8 hrs by radioenzymatic assay; assay type: functional; parameters: scale not given: the % may be the effect or the level left; method in brief: as §2
[11] = Aqueous solubility at pH 3.0 by turbidimetric method; assay type: physicochemical; settings: aqueous solution
Method in brief: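 DMSO stock of compound added in 2 μL portions, about 10 additions, to 50 mM Tris-HCl pH 7.4 or 50 mM acetate pH 3.0 at room temperature, final DMSO below 5%. Precipitation read as light-scattering absorbance rise at 600-820 nm. Solubility limit taken from a bilinear fit of absorbance against DMSO volume. Three independent assays, mean ± SEM.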

Cytochrome P450 3A4 = Cytochrome P450 3A4 (Homo sapiens, UniProt P08684); test: Inhibition of human recombinant CYP3A4; assay type: ADME
Chain of Cytochrome P450 3A4 (P08684 whole entry, canonical isoform): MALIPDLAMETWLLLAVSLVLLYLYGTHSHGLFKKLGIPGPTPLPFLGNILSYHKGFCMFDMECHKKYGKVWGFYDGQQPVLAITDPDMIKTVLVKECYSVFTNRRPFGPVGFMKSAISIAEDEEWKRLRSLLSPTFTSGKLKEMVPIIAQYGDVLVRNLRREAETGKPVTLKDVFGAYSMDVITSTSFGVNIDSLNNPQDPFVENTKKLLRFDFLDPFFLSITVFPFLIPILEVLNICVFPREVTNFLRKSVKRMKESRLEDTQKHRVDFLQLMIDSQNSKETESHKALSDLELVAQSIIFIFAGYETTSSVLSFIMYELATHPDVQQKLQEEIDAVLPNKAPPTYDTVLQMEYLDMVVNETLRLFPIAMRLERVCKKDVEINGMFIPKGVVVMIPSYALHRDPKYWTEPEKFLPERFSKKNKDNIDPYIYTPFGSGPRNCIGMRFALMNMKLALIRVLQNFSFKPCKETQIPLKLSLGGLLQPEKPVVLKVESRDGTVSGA
Method in brief: (§4)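 Human recombinant CYP supersomes incubated at 37 °C with compound in NADPH-regenerating buffer, with fluorogenic substrates: 3-cyano-7-ethoxycoumarin for CYP2C19, […] for CYP3A4. Fluorescence read on a plate reader. Known isoform inhibitors run as positive controls in every assay.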

SH-SY5Y [12] = test: Cytotoxicity against human SH-SY5Y cells after 24 hrs by MTS assay; assay type: functional, cell-based; method in brief: as §3
Rattus norvegicus = species on record: Rattus norvegicus; test: Selectivity index, ratio of IC50 for rat MAO-A to IC50 for rat MAO-B
Method in brief: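 Ratio of IC50 values from rat brain mitochondrial radioenzymatic assays: MAO-A with [14C]5-HT 5 μM, 30 min, and MAO-B with [14C]PEA 0.5 μM, 10 min. Both after 30 min preincubation with compound at 37 °C.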

[13] = molecular target: Amine oxidase [flavin-containing] B (Homo sapiens) (UniProt P27338); test: Inhibition of MAO-B in human platelet rich plasma by radioenzymatic assay
Chain of Amine oxidase [flavin-containing] B (Homo sapiens) (P27338 whole entry, looked up): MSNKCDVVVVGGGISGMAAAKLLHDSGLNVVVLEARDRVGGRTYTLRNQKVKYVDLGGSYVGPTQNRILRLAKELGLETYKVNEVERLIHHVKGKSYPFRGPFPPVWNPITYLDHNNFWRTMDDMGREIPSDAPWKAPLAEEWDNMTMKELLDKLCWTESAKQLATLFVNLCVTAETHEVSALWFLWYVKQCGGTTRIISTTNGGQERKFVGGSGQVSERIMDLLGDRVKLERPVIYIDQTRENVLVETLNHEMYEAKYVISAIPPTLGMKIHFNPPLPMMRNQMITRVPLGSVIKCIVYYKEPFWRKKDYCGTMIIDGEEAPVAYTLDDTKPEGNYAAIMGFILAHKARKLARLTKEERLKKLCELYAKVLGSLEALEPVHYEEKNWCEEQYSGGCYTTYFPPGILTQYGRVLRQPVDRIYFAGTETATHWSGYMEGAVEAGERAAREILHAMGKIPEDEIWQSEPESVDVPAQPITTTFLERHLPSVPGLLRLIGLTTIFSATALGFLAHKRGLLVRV

Cytochrome P450 2D6 = Cytochrome P450 2D6 (Homo sapiens, UniProt P10635); test: Inhibition of human recombinant CYP2D6; assay type: ADME
Chain of Cytochrome P450 2D6 (P10635 whole entry, canonical isoform): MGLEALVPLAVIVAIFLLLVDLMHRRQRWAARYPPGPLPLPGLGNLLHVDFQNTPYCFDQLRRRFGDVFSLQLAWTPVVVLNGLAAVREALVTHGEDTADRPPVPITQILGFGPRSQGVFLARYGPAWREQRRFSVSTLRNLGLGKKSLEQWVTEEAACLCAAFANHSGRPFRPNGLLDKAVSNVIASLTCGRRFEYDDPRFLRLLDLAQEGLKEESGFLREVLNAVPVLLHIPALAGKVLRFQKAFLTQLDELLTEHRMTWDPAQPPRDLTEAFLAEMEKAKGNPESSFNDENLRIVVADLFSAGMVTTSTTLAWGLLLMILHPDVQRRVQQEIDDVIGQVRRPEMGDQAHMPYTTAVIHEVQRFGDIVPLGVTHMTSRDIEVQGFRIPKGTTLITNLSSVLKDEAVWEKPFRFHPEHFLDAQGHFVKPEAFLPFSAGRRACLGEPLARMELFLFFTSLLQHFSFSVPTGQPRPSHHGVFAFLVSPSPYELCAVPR
Method in brief: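 Human recombinant CYP isoenzymes (supersomes) were incubated at 37 C with the test compound in incubation/NADPH-regenerating buffer plus a fluorogenic substrate. The substrate was 3-[2-(N,N-diethyl-N-methylammonium)ethyl]-7-methoxy-4-methylcoumarin for CYP2D6 and 7-methoxy-4-phenylcoumarin for CYP2E1. Fluorescent product was read at isoform-appropriate wavelengths, with a literature inhibitor as positive control. IC50 came from nonlinear regression of at least seven concentrations, each in duplicate.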

[14] = Permeability across PAMPA membrane assessed as amount of drug reaching acceptor compartment at 2.5 mM by HDM-PAMPA assay; assay type: ADME; settings: 2500 µM; method in brief: as §1
Cytochrome P450 2C19 = Cytochrome P450 2C19 (Homo sapiens, UniProt P33261); test: Inhibition of human recombinant CYP2C19; assay type: ADME; method in brief: as §4
Chain of Cytochrome P450 2C19 (P33261 whole entry): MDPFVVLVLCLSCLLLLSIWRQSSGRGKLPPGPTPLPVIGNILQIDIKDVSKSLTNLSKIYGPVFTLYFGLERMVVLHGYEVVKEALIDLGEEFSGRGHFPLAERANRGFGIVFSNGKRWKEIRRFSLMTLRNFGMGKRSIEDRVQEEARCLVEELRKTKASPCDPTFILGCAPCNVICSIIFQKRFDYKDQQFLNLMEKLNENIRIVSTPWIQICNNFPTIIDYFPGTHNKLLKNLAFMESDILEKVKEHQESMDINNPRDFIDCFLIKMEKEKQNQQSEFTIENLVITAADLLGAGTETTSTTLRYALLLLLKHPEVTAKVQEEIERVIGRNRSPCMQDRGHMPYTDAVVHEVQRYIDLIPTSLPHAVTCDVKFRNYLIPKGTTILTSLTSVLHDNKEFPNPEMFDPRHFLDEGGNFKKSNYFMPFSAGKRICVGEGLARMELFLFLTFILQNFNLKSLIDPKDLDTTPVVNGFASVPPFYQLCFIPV

[15] = Dissociation constant, pKa by potentiometric titration; assay type: physicochemical
Method in brief: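 5 × 10^-4 M sample in 0.15 M KCl acidified to pH 1.8 with 0.5 M HCl, then titrated to pH 12.2 with carbonate-free 0.5 M KOH. Run at 25 ± 0.5 °C under slow argon flow, with a blank titration for standardization. pKa taken from the Bjerrum difference curve.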

permeability [1]: 10%
log Pe [4]: -3.48 cm/s
logP [8]: 2.49
solubility kinetic [11]: 2820 µg/mL
IC50 (Cytochrome P450 3A4): > 5 µM
Ratio IC50 (Rattus norvegicus): 457
IC50 [13]: 0.003 µM
IC50 (Cytochrome P450 2D6): > 5 µM
permeability [14]: 33.8%
IC50 (Cytochrome P450 2C19): > 5 µM
pKa [15]: 7.18
SMILES: CNCc1cc(=O)oc2cc(OCc3cccc(Cl)c3)ccc12.CS(=O)(=O)O
Activity (Mus musculus [2]): 86%
Activity (Mus musculus [3]): inactive
Activity (SH-SY5Y [5]): inactive
Activity (Mus musculus [6]): 90%
Activity (Mus musculus [7]): 84%
ED50 (Mus musculus [9]): 0.24 mg/kg
Activity (Mus musculus [10]): 60%
IC50 (SH-SY5Y [12]): 29.7 µM
